# Experimental data: ChEMBL document CHEMBL3763087, “Picrajavanicins A-G, Quassinoids from Picrasma javanica Collected in Myanmar” (J Nat Prod, 2015)
# Assays:
# Type in all cases: functional, cell-based
# A549 = assay: Antiproliferative activity against human A549 cells after 72 hrs by WST-8 assay; details: A549, 72 h
# Method in brief: (§1)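 The procedure follows an earlier report. Human A549 lung adenocarcinoma and HeLa cervix adenocarcinoma lines came from RCB; PANC-1 pancreatic epithelioid carcinoma, PSN-1 pancreatic adenocarcinoma and MDA-MB-231 breast adenocarcinoma came from ATCC. All were maintained in-house and grown in 96-well plates. Cell absorbance was read on a microplate reader and IC50 derived. 5-Fluorouracil served as positive control.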
# HeLa = assay: Antiproliferative activity against human HeLa cells after 72 hrs by WST-8 assay; method in brief: as §1
# [1] = Antiproliferative activity against human PANC1 cells after 72 hrs by WST-8 assay; details: PANC-1, 72 h; method in brief: as §1
# PSN1 = assay: Antiproliferative activity against human PSN1 cells after 72 hrs by WST-8 assay; details: PSN1, 72 h; method in brief: as §1
# MDA-MB-231 = assay: Antiproliferative activity against human MDA-MB-231 cells after 72 hrs by WST-8 assay; details: MDA-MB-231, 72 h; method in brief: as §1
SMILES,IC50 (A549) [µM],IC50 (HeLa) [µM],IC50 [1] [µM],IC50 (PSN1) [µM],IC50 (MDA-MB-231) [µM]
COC1=C(C)[C@]2(O)CC(=O)O[C@@H]3C[C@H]4CC[C@H](O)C(=O)[C@]4(C)[C@@H](C1=O)[C@@]32C,> 10,> 10,> 10,> 10,> 10
COC1=CC[C@@H]2C[C@H]3OC(=O)C[C@H]4C(C=O)=C(OC)C(=O)[C@H]([C@@]2(C)C1=O)[C@@]34C,> 10,> 10,> 10,> 10,> 10
COC1=CC[C@@H]2C[C@H]3OC(=O)C=C4C(C)=C(OC)C(=O)[C@H]([C@@]2(C)C1=O)[C@]43C,> 10,> 10,> 10,> 10,> 10
COC1=C(C)[C@@H]2CC(=O)O[C@@H]3C[C@H]4CC[C@H](O)C(=O)[C@]4(C)[C@@H](C1=O)[C@@]32C,> 10,> 10,> 10,> 10,> 10
COC1=CC[C@@H]2C[C@H]3OC(O)C[C@H]4C(C)=C(OC)C(=O)[C@H]([C@@]2(C)C1=O)[C@@]34C (stereo not given in full),> 10,> 10,> 10,> 10,> 10
COC1=CC[C@@H]2C[C@H]3OC(=O)C=C4C(CO)=C(OC)C(=O)[C@H]([C@@]2(C)C1=O)[C@]43C,> 10,> 10,> 10,> 10,> 10
COC1=C(OC)C(=O)[C@@]2(C)[C@H](C1)C[C@H]1OC(=O)C[C@@]3(O)C(C)=C(OC)C(=O)[C@H]2[C@@]13C,> 10,> 10,> 10,> 10,> 10
COC1=CC[C@@H]2C[C@H]3OC(=O)C[C@H]4C(C)=C(OC)C(=O)[C@H]([C@@]2(C)C1=O)[C@@]34C,> 10,> 10,> 10,> 10,> 10
COC1=C(OC)C(=O)[C@@]2(C)[C@H](C1)C[C@H]1OC(=O)C[C@H]3C(C)=C(OC)C(=O)[C@H]2[C@@]13C,> 10,> 10,> 10,> 10,> 10
COC1=C(C)[C@@H]2CC(=O)O[C@@H]3C[C@H]4CC[C@H](OC)C(=O)[C@]4(C)[C@@H](C1=O)[C@@]32C,> 10,> 10,> 10,> 10,> 10
O=c1[nH]cc(F)c(=O)[nH]1 [FLUOROURACIL],9,6.4,0.4,8.7,1.1
